Screening results: PubChem, The Scripps Research Institute Molecular Screening Center
Shown is part of a subset that was picked to be rich in hits.
RORA inh: inhibitors of human nuclear receptor RORA; AID 561; P35398; 65,000 compounds, 0.43% hits; CHO-K1 Gal4-RORA LBD luciferase reporter, luminescence; inhibition, % at 10 µM;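 active means inhibition above the mean of all tested compounds plus 3 SD, cut at about 52% in these data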;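 further: 0% = RORA-transfected cells with DMSO and 100% = mock-transfected cells lacking RORA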
Target sequence (P35398 whole entry, looked up, the tested form may be a part): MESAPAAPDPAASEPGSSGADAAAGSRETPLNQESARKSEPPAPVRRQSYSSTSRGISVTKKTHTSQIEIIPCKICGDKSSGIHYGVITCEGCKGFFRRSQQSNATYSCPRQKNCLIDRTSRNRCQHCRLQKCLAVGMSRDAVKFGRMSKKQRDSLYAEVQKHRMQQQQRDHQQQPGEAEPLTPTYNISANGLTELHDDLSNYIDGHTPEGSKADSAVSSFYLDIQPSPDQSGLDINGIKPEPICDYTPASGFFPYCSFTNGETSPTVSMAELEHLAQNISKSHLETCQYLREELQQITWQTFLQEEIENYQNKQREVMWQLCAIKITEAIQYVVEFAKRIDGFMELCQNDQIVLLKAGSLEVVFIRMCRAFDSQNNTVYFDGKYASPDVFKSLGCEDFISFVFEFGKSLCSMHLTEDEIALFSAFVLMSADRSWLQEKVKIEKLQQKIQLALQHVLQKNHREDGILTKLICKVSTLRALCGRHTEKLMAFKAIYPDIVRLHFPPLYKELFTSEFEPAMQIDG
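Test system: CHO-K1 cells with Gal4-hRORA LBD fusion and pG5-luc reporter | Timing: 20 h compound treatment, 37 °C | Detection: Luminescence from basal luciferase reporter expression | Read-out basis: % inhibition of basal luciferase versus +RORA/-RORA DMSO controls | Repeats: One measurement per compound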
An asterisk follows results filed as active.

SMILES	RORA inh
COc1ccc2c(c1OC)C(=O)N1C2SC[C@H]1C(=O)NC1CC(C)(C)NC(C)(C)C1 (some centres not stated)	8
CC(=O)Nc1ccc(SCC(=O)c2cc(C)n(Cc3cccs3)c2C)cc1	67*
COc1ccccc1-c1nnc(NC(=O)c2ccc(S(=O)(=O)N(C)C)cc2)o1	-7
COc1ccc(C(=O)c2ccccc2)c(O)c1	-10
CCc1ccc(-c2nc(CSCC(=O)NCCCN3CCCC3=O)c(C)o2)cc1	74*
CC(=O)c1ccc(NC(=O)CSc2nnc(Cn3c(=O)sc4ccccc43)n2C)cc1	-5
COc1ccc(CCNc2c(C)c(C)nc3ncnn23)cc1	78*
CCc1ccc(OCc2nc(-c3ccccn3)no2)c(Br)c1	10
CSC1=NC(NCCCO)c2c(sc3c2CC(C)(C)OC3)N1 (configuration not stated)	-13
CCOc1cc(N2CCOCC2)c(OCC)cc1NS(=O)(=O)c1ccc(Cl)s1	-79
CN(CC(=O)NCc1ccco1)S(=O)(=O)c1ccc2c(c1)n(C)c(=O)c(=O)n2C	15
CCN1CCN(C(=O)C2c3cc(OC)c(OC)cc3C(=O)N(C)C2c2ccc(SC)cc2)CC1 (configuration not stated)	5
O=C(NCc1ccncc1)c1cccc(F)c1	6
Cc1ccc2c(c1)c1ncnc(N3CCC4(CC3)OCCO4)c1n2C	-62
O=C(N1CCN(Cc2ccc3c(c2)OCO3)CC1)C12CC3CC(CC(C3)C1)C2	8
Cc1nc2ccc(NC(=O)Cc3cccs3)cc2s1	-53
COc1cccc(NC(=O)c2nnn(Cc3ccc(Br)cc3F)c2N)c1	-58
COc1ccc(Nc2nc(C)cc(C)c2C#N)cc1	-4
COC(=O)c1ccccc1NC(=O)CN1CCC(NC(=O)c2ccccc2C)CC1	-12
O=C(C1CCCN(S(=O)(=O)c2cccs2)C1)N1CCN(C2CCCCC2)CC1 (configuration not stated)	-19
COC(=O)Cc1cnc(NC(=O)C2C3CCC(C3)C2C(=O)O)s1 (configuration not stated)	-12
CC(=O)OC1c2ccccc2C(=O)N1Cc1ccccc1Cl (configuration not stated)	4
CCOC(=O)C1=C(C)Nc2nc(SCC)[nH]c(=O)c2C1c1ccncc1 (configuration not stated)	-3
COC(=O)/C(=C1/Oc2cc(C)oc(=O)c2S1)C(F)(F)F	95*
CCOc1ccccc1C1CC(=O)Nc2cc(OC)c(OC)c(OC)c21 (configuration not stated)	6
SMILES	RORA inh
O=C(c1ccccc1)C(CCC(CN1CCOCC1)C(=O)c1ccccc1)CN1CCOCC1 (configuration not stated)	56*
O=C(Nc1ccc(N2CCOCC2)cc1)c1cnsn1	69*
Cc1ccc2c(c1)nnn2C1CCN(S(C)(=O)=O)CC1	16
CCc1ccc(-n2c(O)cnc2Nc2nc(C)cc(C)n2)cc1	-4
CCOC(=O)C(C(=O)OCC)C(CC(=O)C1CC1)c1ccccc1 (configuration not stated)	7
Cn1c(=O)c2c3c(sc2n2c(SCC(=O)c4ccc(Cl)cc4)nnc12)COC(C)(C)C3	7
COc1ccc(-c2noc(CCCC(=O)O)n2)cc1	68*
CC(=O)C(C)Oc1ccc2c3c(c(=O)oc2c1C)CCCC3 (configuration not stated)	-59
CSc1nnc(Cn2c(=O)sc3ccccc32)n1-c1ccccc1C	5
O=S1(=O)C=C(Sc2nc3ccccc3s2)c2ccccc21	88*
Cn1c(-c2ccc(Br)o2)nc2ccccc21	-73
O=C(Nc1ccc(-c2nc3ccccc3o2)cc1)c1ccc2c(c1)OCO2	6
O=C(COc1ccc(Cl)cc1)NCc1nnc(SCC(=O)NCCc2ccccc2)o1	10
Cc1cccc(C)c1NC(=O)c1cc(S(=O)(=O)N2CCOCC2)ccc1F	-3
Cc1cc(-n2c(C)cc(C(=O)CSc3ncnc4ccccc34)c2C)no1	64*
COc1cccc(NC(=O)Cc2nnc(SCC(=O)c3ccccc3)n2C)c1	3
CC#CCCCC(=O)Nc1cccc(C(=O)O)c1	-56
Cn1c(NCc2ccccc2)nc2c1c(=O)n(Cc1ccc(Br)cc1)c(=O)n2C	7
Clc1ccc(OCc2nc(-c3ccncc3)no2)c(Br)c1	-59
Cc1cccc(-n2ncc3c(N(C)Cc4ccccc4)ncnc32)c1	-56
O=S(=O)(c1ccc2c(c1)C(=NO)c1cc(S(=O)(=O)N3CCCCC3)ccc1-2)N1CCCCC1	66*
CCCN(CCC)S(=O)(=O)c1ccc(C(=O)Nc2nnc(-c3cccc(OC)c3)o2)cc1	-18
CCOC(=O)N1CCC(NC(=O)C2CCCN(Cc3nc(-c4cccc(Cl)c4)oc3C)C2)CC1 (configuration not stated)	63*
Cc1ccc(-c2cn3nc(C)c(C)nc3n2)cc1	74*
COc1ccc(OC(C)C(=O)N2CCc3ccccc3C2)cc1 (configuration not stated)	15
SMILES	RORA inh
O=C(Nc1nc2ccccc2[nH]1)c1ccc(F)cc1	54*
CCC1SC2=NC(C)=C(C(=O)OC)C(c3cccs3)N2C1=O (configuration not stated)	-7
COc1ccc(CCNc2ncnc3c2oc2ccccc23)cc1OC	84*
C=CCn1c(C)cc(C(=O)COc2nncc3ccccc23)c1C	-80
COc1ccc(N2CCN(Cc3nc4c(c(=O)[nH]c(=O)n4C)n3Cc3cccc(Cl)c3)CC2)cc1	-11
O=c1oc2ccccc2n1CSc1nc2ccccc2s1	-66
c1ccc(-c2cn3c4c(sc3n2)CCCC4)cc1	74*
Cc1ccnc(N2CCN(c3c4c(c(C#N)c5nc6ccccc6n35)CCC4)CC2)c1	14
N#Cc1c(N)nc2c(c1-c1ccncc1)CCCCCC2	10
Cn1nc(C(C)(C)C)cc1C(=O)NCc1ccc(N2CCCC2=O)cc1	86*
Cc1cccc(-n2c(CNC(=O)c3ccccc3)nnc2SCC(=O)Nc2nccs2)c1	-7
O=S(=O)(c1ccc(S(=O)(=O)N2CCCC2)cc1)N1CCCCCC1	-10
O=C(Nc1ccc2c(c1)OCO2)c1cnn2cccnc12	-61
COc1cccc(Cn2c(NCc3ccco3)nc3c2c(=O)n(C)c(=O)n3C)c1	62*
O=C(Nc1ccc(S(=O)(=O)N2CCCC2)cc1)c1ccc(CN2CCOCC2)cc1	20
O=C(NC(Cc1ccccc1)c1nc2ccccc2[nH]1)C1CC(=O)N(c2ccc3c(c2)OCCO3)C1 (configuration not stated)	8
Cc1onc(-c2ccccc2Cl)c1C(=O)NCCN1Cc2ccccc2C1=O	-2
Cc1ccc(NC(=O)Cn2nc(C)c3ccccc3c2=O)cc1F	7
O=C(Nc1ccccc1C(=O)N1CCOCC1)c1ccncc1	-16
CCCC(=O)Nc1nc2ccc(OC)cc2s1	-56
CC12CN3CC(C)(CN(C1)C3c1ccc(Br)cc1)C2 (configuration not stated)	29
COc1ccc(-n2c(=O)c3ccccc3n(CC(=O)NC3CCCC3)c2=O)c(OC)c1	12
COC(=O)c1ccc(S(=O)(=O)N(Cc2cc3cc4c(cc3[nH]c2=O)OCO4)C2CCCCC2)cc1	4
CN(C)S(=O)(=O)c1ccc(NC(=O)c2ccccn2)cc1	-57
COc1ccc(CCn2nnnc2C(C(C)C)N2CCN(c3ncccn3)CC2)cc1OC (configuration not stated)	-11
SMILES	RORA inh
Cc1ccc(S(=O)(=O)N2CCC(C(=O)N3CCC(C(=O)NCc4cccnc4)CC3)CC2)cc1	10
CCCCc1ccc(S(=O)(=O)Nc2cc(C)on2)cc1	12
Cc1cc(C)n(-c2ccc(C(=O)Nc3ccc4c(c3)OCCO4)cc2)n1	-75
Cc1ccc2oc(Nc3nc(C)cc(C)n3)nc2c1	-52
Cn1c(NC(=O)C2c3ccccc3Oc3ccccc32)cc(=O)n(C)c1=O	-19
Cc1ccc(S(=O)(=O)N(CC(=O)N2CCCC2)C2CCCCC2)cc1	-2
